Measured values collected from several papers.
Compare with care: the assays were run in different laboratories.
Target: Serine/threonine-protein kinase Nek3 (NEK3, Homo sapiens, UniProt P51956)
Residues used in one study (P51956 1-506): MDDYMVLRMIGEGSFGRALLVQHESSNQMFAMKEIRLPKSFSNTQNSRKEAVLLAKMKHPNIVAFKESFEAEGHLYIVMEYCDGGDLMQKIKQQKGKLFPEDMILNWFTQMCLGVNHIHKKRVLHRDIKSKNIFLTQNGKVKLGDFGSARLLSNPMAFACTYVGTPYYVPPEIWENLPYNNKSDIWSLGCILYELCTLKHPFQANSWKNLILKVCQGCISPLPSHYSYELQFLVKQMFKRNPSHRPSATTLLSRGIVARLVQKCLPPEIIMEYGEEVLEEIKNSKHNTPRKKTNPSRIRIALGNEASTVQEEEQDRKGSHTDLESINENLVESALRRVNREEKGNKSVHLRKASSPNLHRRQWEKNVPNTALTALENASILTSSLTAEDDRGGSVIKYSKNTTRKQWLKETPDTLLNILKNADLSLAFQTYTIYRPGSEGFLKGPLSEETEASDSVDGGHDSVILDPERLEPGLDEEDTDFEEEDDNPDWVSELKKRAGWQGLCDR

Structure (SMILES)	test	setting	remaining binding [%]
CCOCCn1cc(C(=O)Nc2ccc(-n3nc(-c4cccnc4)cc3C(F)(F)F)cn2)ccc1=O	cell-free assay, competition with immobilised ligand	1 µM	100
C[C@@H]1CCN(c2nccc(-c3cnn4ncccc34)n2)C1	binding	1 µM	81
O=C(NCc1ncc(C(F)(F)F)cc1Cl)c1ccc2c(c1)C1(CCS(=O)(=O)CC1)[C@H](C1CC1)N2S(=O)(=O)c1ccc(F)cc1	cell-free assay, competition with immobilised ligand	1 µM	100
O=C(NCCCN1CCOCC1)c1ccc(Nc2nccc(-c3cc4ccccc4s3)n2)cc1	binding, competition with immobilised ligand	1 µM	2.7
CN(CCCC(F)(F)F)c1nccc(-c2cnn3ncccc23)n1	binding	1 µM	100
COc1ncc2cc3ccccc3nc2c1C#N	cell-free assay, competition with immobilised ligand	5 µM	100
CNC(=O)[C@@H]1CC[C@@H](n2c(-c3ccc4cnccc4c3)nc3ccc(C(=O)NCc4cccc(C(N)=O)c4)cc32)C1	binding, competition with immobilised ligand	1 µM	61
C[C@@H](c1ccc(-n2cnc3c(N)ncnc32)cc1)N1CCc2nn(C)c(Cc3ccccc3)c2C1=O	binding, competition with immobilised ligand	0.1 µM	30
Nc1ncc2c(n1)-c1c([nH]c3ccc(C#CC4CC4)cc13)CCCC2	binding, competition with immobilised ligand	1 µM	78
FC(F)(F)Oc1cccc(-c2cnc3ccc(-c4ccncc4)nn23)c1	cell-free assay, competition with immobilised ligand	5 µM	73
CN(c1nccc(-c2cnn3ncccc23)n1)C1CC1	binding	1 µM	87
O=C(c1ccc(Nc2ncc(Cl)c(-c3ccc(Cl)s3)n2)cc1)N1CCC(N2CCCC2)CC1	binding, competition with immobilised ligand	1 µM	0.45
CC1CCCN1c1nccc(-c2cnn3ncccc23)n1 (stereo not drawn)	binding	1 µM	82
O=C(O)[C@@H]1[C@@H](Cn2nnc3ccccc3c2=O)CC[C@H]1C(=O)c1ccc(OCCC2CCOCC2)cc1	cell-free assay, competition with immobilised ligand	1 µM	83
CN(C)c1ncc(F)c(-c2cnn3ncccc23)n1	binding	1 µM	70
CCCOc1ccc([C@@H]2[C@@H](C(=O)O)[C@H](c3ccc4c(c3)OCO4)CN2CC(=O)Nc2c(CC)cccc2CC)cc1	cell-free assay, competition with immobilised ligand	1 µM	100
O=C(c1ccc(Nc2ncc(Cl)c(-c3cc4ccccc4s3)n2)cc1)N1CCC(N2CCCC2)CC1	binding, competition with immobilised ligand	1 µM	1.3
N#CC1(c2ccccn2)CCN(Cc2cc(C(=O)N3CCCC3)c(=O)n3ccccc23)CC1	cell-free assay, competition with immobilised ligand	1 µM	83
O=C(Nc1c[nH]nc1C(=O)NC1CCNCC1)c1cc(F)cc(F)c1	binding, competition with immobilised ligand	1 µM	100
c1ccc(N2CCN(Cc3nc4ccccc4[nH]3)CC2)nc1	binding, competition with immobilised ligand	1 µM	100
N[C@H]1CCN(c2nccc(-c3cnn4ncccc34)n2)C1	binding	1 µM	100
